Source: ChEMBL document CHEMBL3045815, “The cruciferous phytoalexins rapalexin A, brussalexin A and erucalexin: chemistry and metabolism in Leptosphaeria maculans” (Bioorg Med Chem, 2012)

What was measured:
[1] = tested on: Plenodomus lingam; experiment: Antifungal activity against Leptosphaeria maculans assessed as mycelial radial growth inhibition on potato dextrose agar at 0.20 mM relative to control; assay type: functional
Outline: (§1)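 Mycelial radial growth on PDA. L. maculans isolates BJ-125 or UAMH-9410 were grown on V8 agar for 14 days at 23 °C under constant light. Wells with PDA containing test compound (0.50, 0.20 or 0.10 mM) or control, each with 1% CH3CN, were inoculated centrally with inverted 4 mm plugs from 7-day-old V8 plates. Growth after 5 days under constant light gave % inhibition = 100 − (amended/control growth × 100); ± SD.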

[2] = tested on: Plenodomus lingam; experiment: Antifungal activity against Leptosphaeria maculans assessed as mycelial radial growth inhibition on potato dextrose agar at 0.50 mM relative to control; assay type: functional; outline: as §1
[3] = tested on: Plenodomus lingam; experiment: Antifungal activity against Leptosphaeria maculans assessed as mycelial radial growth inhibition on potato dextrose agar at 0.10 mM relative to control; assay type: functional; outline: as §1
[4] = Half life in water; assay type: physicochemical
[5] = Half life in Leptosphaeria maculans; assay type: ADME, organism-based; conditions: plenodomus lingam
Outline: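 Minimal medium inoculated with L. maculans BJ-125 spores was shaken at 120 rpm and 23 °C under constant light. After 2 days, compound was added in CH3CN (0.10 mM final); uninoculated medium served as control. Samples were taken immediately and at intervals up to 72–96 h, then frozen or extracted with EtOAc. Extracts were concentrated, taken up in CH3CN and analysed by HPLC.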

[6] = Half life in potato dextrose agar medium; assay type: physicochemical

Row | Structure (SMILES) | half-life [4] [h] | half-life [5] [h] | half-life [6] [h] | inhibition at 200 µM [1] [%] | inhibition at 500 µM [2] [%] | inhibition at 100 µM [3] [%]
1 | CNC(=S)SCc1c[nH]c2ccccc12 | 20 | – | 24 | 35 | 61 | 17
2 | COc1cccc2[nH]cc(N=C=S)c12 [RAPALEXIN A] | – | – | – | 53 | 100 | 21
3 | CON1c2ccccc2C(O)C12CN=C(SC)S2 (mixture of isomers) [DIHYDROERUCALEXIN] | – | – | – | 13 | 23 | 7

Continued, in another order:

Row | half-life [4] [h] | half-life [5] [h] | half-life [6] [h] | Structure (SMILES) | inhibition at 200 µM [1] [%] | inhibition at 500 µM [2] [%] | inhibition at 100 µM [3] [%]
4 | > 72 | – | – | OCc1c[nH]c2ccccc12 [INDOLE-3-CARBINOL] | 27 | 52 | 19
5 | – | < 6 | – | CON1c2ccccc2C(=O)C12CN=C(SC)S2 (racemic) [RAC-ERUCALEXIN] | 17 | 40 | 6
6 | 48 | – | 15 | C=CCNC(=O)SCc1c[nH]c2ccccc12 [BRUSSALEXIN A] | 25 | 43 | 7
